Assay results reported in ChEMBL document CHEMBL4145615, “Indolyl Azaspiroketal Mannich Bases Are Potent Antimycobacterial Agents with Selective Membrane Permeabilizing Effects and in Vivo Activity” (J Med Chem, 2018).
≈ marks a conversion by molar mass, not a printed value.

Experiments:
[1] = system: Mus musculus; assay: Acute toxicity in BALB/c mouse at 100 mg/kg administered via oral gavage for 3 days measured over 7 days; format: organism-based; settings: in vivo, 168 h
Method in brief: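 BALB/c mice, 3 per group, oral gavage at 100 mg/kg in 200 μL of equal volumes PEG400 and 5% glucose. Dosed on three consecutive days, then monitored 7 days. Euthanized by CO2 and examined for gross pathological changes.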

[2] = system: Mus musculus; assay: Toxicity in CD1 mouse at 25 mg/kg, po administered as single dose by LC/MS-MS analysis; format: organism-based; settings: in vivo
Method in brief: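 Uninfected CD-1 mice (n=2 per compound) received a single oral 25 mg/kg dose as a solution in 5% DMA/65% PEG300/30% D5W. Tail-bleed blood was taken at 30 min, 1, 3 and 5 h and spun to plasma. Lungs were taken at 5 h and homogenized in about 5 volumes of PBS. Samples were acetonitrile/methanol-precipitated with verapamil internal standard and quantified by LC-MS/MS against standard curves in drug-free CD1 plasma.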

[3] = system: Lipid bilayer
[4] = Hemolytic activity against human RBC after 1 hr; format: ADME, cell-based, Erythrocyte; settings: red blood cells (erythrocytes)
Method in brief: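 Human red blood cells were exposed to the test compound at a range of concentrations in phosphate-buffered saline for 1 h at 37°C. Hemolysis was referenced to 2% Triton X-100, taken as 100% hemolysis. The value reported is the concentration that lyses 50% of RBCs.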

[5] = system: Mycobacterium tuberculosis; assay: Bactericidal activity against Mycobacterium tuberculosis H37Rv ATCC 27294 assessed as 1000 fold reduction in CFU after 7 days; format: functional; settings: H37Rv ATCC 27294, 168 h, read-out: MBC99.9
Method in brief: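 BCG ran 5 days at 37°C, 110 rpm; H37Rv ran 7 days at 37°C, 80 rpm. CFU counted on 7H10 agar. MBC99.9 is the 1000-fold CFU reduction versus inoculum at time zero. Average of 2 or more determinations.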

[6] = system: Mycobacterium tuberculosis; assay: Bactericidal activity against Mycobacterium tuberculosis H37Rv ATCC 27294 after 5 days; format: functional; settings: H37Rv ATCC 27294, 120 h, read-out: MBC99.9
[7] = Half life in rat liver microsomes at 1 uM preincubated for 5 mins followed by NADPH addition measure up to 45 mins by LC-MS analysis; format: ADME, microsome; settings: 0.75 h
Method in brief: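 Male rat liver microsomes, incubated 45 min at 37°C. Half-life reported as mean ± SD.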

[8] = Cmax in CD1 mouse at 25 mg/kg, po administered as single dose by LC/MS-MS analysis; format: ADME, organism-based; parameters: dose 25 mg/kg, route oral; settings: in vivo
Method in brief: (§1)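 Uninfected CD-1 mice (n=2 per compound), single oral dose 25 mg/kg as a solution in 5% DMA/65% PEG300/30% D5W. Blood taken at 30 min, 1, 3, 5 h and plasma separated by centrifugation. Lungs taken at 5 h and homogenized in ~5 volumes PBS. Levels measured by LC/MS-MS after acetonitrile/methanol protein precipitation with verapamil internal standard. AUC and Cmax calculated from mean concentrations.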

[9] = Drug uptake in lung of Mycobacterium tuberculosis H37Rv infected BALB/c mouse at 100 mg/kg administered 6 days per week for 4 weeks via oral gavage; format: ADME, organism-based; settings: in vivo, read-out: Drug uptake
[10] = system: Mycobacterium tuberculosis; assay: Antimycobacterial activity against Mycobacterium tuberculosis H37Rv ATCC 27294 after 7 days by broth dilution method; format: functional; settings: H37Rv ATCC 27294, 168 h
[11] = system: Mus musculus; assay: AUC in CD1 mouse at 25 mg/kg, po administered as single dose by LC/MS-MS analysis; format: ADME, organism-based; settings: in vivo; method in brief: as §1
[12] = system: Mycobacterium tuberculosis; assay: Loebicidal activity against nutrient-starved nongrowing Mycobacterium tuberculosis H37Rv ATCC 27294 assessed as 1000 fold reduction in CFU after 7 days; format: functional
Method in brief: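 Mtb H37Rv nutrient-starved, non-growing bacilli prepared from a roller-bottle culture. 1 mL at OD600 = 0.05 exposed to a range of concentrations for 7 days at 37°C, 80 rpm. CFU counted on 7H10 agar. LCC99.9 is the 1000-fold reduction versus drug-free inoculum at time zero.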

[13] = system: Vero C1008; assay: Cytotoxicity against African green monkey Vero E6 cells assessed as cell growth inhibition after 48 hrs by celltitre 96 aqueous one-based assay; settings: Chlorocebus sabaeus, Vero C1008, 48 h
[14] = Plasma concentration in CD1 mouse at 25 mg/kg, po administered as single dose measured at 5 hrs post dose by LC/MS-MS analysis; format: ADME, organism-based; method in brief: as §1
[15] = Ratio of drug level in CD1 mouse lung to plasma at 25 mg/kg, po administered as single dose measured at 5 hrs post dose by LC/MS-MS analysis; format: ADME, organism-based
Method in brief: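 Blood taken at 30 min, 1, 3, 5 h and plasma separated by centrifugation. Lungs taken at 5 h and homogenized in ~5 volumes PBS. Levels measured by LC/MS-MS after acetonitrile/methanol protein precipitation with verapamil internal standard. AUC and Cmax calculated from mean concentrations.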

[16] = Drug uptake in lungs of CD1 mouse at 25 mg/kg, po administered as single dose measured at 5 hrs post dose by LC/MS-MS analysis; format: ADME, organism-based; settings: lung, read-out: Drug uptake; method in brief: as §1

Compound | Activity [1] | Activity [2] | ΔTm [3] [°C] | HC50 at 1 h [4] [µM] | MBC [5] [µM] | MBC [6] [µM] | t1/2 [7] [min] | Cmax [8] [ng/mL] | concentration [9] [nM] | MIC50 [10] [µM] | MIC90 [10] [µM] | AUC [11] [ng·h/mL] | LCC99 [12] [µM] | IC50 [13] [µM] | concentration at 5 h [14] [ng/mL] | LCC99.9 [12] [µM] | Kp at 5 h [15] | concentration at 5 h [16] [ng/g]
CCCCCCCCn1cc(CN2CCC3(CC2)OCCCO3)c2ccc(OC)cc21 | Non-Toxic | Non-Toxic | 4 | 64 | 3.2 (≈ 1.37 µg/mL) | 3.2 (≈ 1.37 µg/mL) | 27.7 | 64.8 | 3000 | 0.44 (≈ 0.189 µg/mL) | 0.76 (≈ 0.326 µg/mL) | 282 | 18 | 29 | 58.5 |  |  | 
CCCCCCCCn1cc(CN2CCC3(CC2)OCCCS3)c2ccc(OC)cc21 |  | Non-Toxic | 4 | > 300 | 3.2 (≈ 1.42 µg/mL) | 3.2 (≈ 1.42 µg/mL) | 32.9 | 60.6 |  | 0.5 (≈ 0.222 µg/mL) | 0.8 (≈ 0.356 µg/mL) | 224 |  | 39 | 55.2 | <18 | 28.9 | 1600
CCCCCCCCn1cc(CN2CCC3(CC2)OCCO3)c2ccc(OC)cc21 | Non-Toxic | Non-Toxic |  | 75 |  |  | 17.4 | 42 | 1000 | 1.2 (≈ 0.498 µg/mL) | 2.3 (≈ 0.954 µg/mL) | 173 |  |  | 33 |  | 14.2 | 468
